# Assay results published in ChEMBL document CHEMBL4049434, “Radiolabeled Dibenzodiazepinone-Type Antagonists Give Evidence of Dualsteric Binding at the M2 Muscarinic Acetylcholine Receptor” (J Med Chem, 2017).
# Activity calls are given as the source filed them. The calls are words filed in the database; no cut-off is given here.
# Assays:
# [1] = target: T1, Muscarinic acetylcholine receptor M2 (Homo sapiens, UniProt P08172); experiment: Displacement of [3H]UNSW-MK259 from human muscarinic acetylcholine receptor M2 expressed in CHOK9 cells after 3 hrs by liquid scintillation counting assay; format: cell-based
# T1 sequence (P08172 whole entry): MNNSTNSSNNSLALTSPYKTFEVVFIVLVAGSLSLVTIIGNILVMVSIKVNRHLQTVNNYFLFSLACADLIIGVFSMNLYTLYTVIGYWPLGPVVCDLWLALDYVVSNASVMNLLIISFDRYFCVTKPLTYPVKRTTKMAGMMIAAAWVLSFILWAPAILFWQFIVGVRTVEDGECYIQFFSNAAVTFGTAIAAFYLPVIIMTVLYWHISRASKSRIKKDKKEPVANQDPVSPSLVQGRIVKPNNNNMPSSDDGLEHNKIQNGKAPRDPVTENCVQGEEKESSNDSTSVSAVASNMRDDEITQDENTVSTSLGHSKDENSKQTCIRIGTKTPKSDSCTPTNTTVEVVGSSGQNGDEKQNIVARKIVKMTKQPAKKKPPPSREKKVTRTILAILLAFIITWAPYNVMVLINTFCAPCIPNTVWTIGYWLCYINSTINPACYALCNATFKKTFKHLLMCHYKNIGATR
# [2] = target: T1, Muscarinic acetylcholine receptor M2; experiment: Displacement of [3H]UR-AP060 from human muscarinic acetylcholine receptor M2 expressed in CHOK9 cell homogenate after 3 hrs by liquid scintillation counting assay
# [3] = target: T1, Muscarinic acetylcholine receptor M2; experiment: Displacement of [3H]NMS from human muscarinic acetylcholine receptor M2
# Summary of the method: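 Competition binding at intact adherent CHO-K9 cells stably expressing human M2R. Cells were incubated with [3H]NMS 0.2 nM (final) and competitor for 3 h at 23 ± 1 °C in Leibovitz L-15 medium with 1% BSA. […] Curves were fitted by four-parameter logistic fits. Replicates: 3 to 9 independent experiments, each in triplicate.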
# [4] = target: T2, Muscarinic acetylcholine receptor M1 (Homo sapiens, UniProt P11229); experiment: Displacement of [3H]NMS from human muscarinic acetylcholine receptor M1 expressed in CHOK9 cells after 3 hrs by liquid scintillation counting assay; format: cell-based
# T2 sequence (P11229 whole entry): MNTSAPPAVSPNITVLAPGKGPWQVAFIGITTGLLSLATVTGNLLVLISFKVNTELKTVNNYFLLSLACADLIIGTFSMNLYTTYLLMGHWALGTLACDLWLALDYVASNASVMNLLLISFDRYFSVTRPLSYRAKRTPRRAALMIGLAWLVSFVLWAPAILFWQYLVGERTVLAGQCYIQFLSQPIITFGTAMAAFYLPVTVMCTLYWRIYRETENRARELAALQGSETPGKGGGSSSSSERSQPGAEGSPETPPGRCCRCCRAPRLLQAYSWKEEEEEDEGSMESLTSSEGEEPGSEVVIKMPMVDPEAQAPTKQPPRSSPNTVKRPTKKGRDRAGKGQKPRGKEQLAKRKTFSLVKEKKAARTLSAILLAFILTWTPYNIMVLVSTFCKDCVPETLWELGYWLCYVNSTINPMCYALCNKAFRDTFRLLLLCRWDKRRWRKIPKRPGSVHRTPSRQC
# [5] = target: T1, Muscarinic acetylcholine receptor M2; experiment: Displacement of [3H]NMS from human muscarinic acetylcholine receptor M2 expressed in CHOK9 cells after 3 hrs by liquid scintillation counting assay; format: cell-based; conditions: read-out: pKi (converted)
# [6] = target: Muscarinic acetylcholine receptor M3 (Homo sapiens, UniProt P20309); experiment: Displacement of [3H]NMS from human muscarinic acetylcholine receptor M3 expressed in CHOK9 cells after 3 hrs by liquid scintillation counting assay; format: cell-based
# Sequence of Muscarinic acetylcholine receptor M3 (P20309 whole entry): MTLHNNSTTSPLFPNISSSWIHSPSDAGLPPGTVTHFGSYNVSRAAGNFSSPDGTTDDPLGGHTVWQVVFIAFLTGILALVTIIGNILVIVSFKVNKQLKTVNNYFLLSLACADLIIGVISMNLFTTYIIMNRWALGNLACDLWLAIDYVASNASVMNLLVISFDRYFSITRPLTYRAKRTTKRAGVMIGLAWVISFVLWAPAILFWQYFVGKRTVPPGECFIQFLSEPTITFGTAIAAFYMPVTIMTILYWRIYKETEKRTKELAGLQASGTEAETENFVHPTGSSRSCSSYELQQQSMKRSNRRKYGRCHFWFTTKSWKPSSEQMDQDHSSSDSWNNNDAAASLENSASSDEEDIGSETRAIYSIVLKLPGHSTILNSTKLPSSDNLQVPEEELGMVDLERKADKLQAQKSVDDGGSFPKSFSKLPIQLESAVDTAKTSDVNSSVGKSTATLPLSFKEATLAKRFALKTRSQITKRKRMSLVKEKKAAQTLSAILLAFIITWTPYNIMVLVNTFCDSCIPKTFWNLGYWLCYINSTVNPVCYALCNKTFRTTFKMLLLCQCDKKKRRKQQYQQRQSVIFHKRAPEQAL
# [7] = target: T3, Muscarinic acetylcholine receptor M4 (Homo sapiens, UniProt P08173); experiment: Displacement of [3H]NMS from human muscarinic acetylcholine receptor M4 expressed in CHOK9 cells after 3 hrs by liquid scintillation counting assay; format: cell-based
# T3 sequence (P08173 whole entry): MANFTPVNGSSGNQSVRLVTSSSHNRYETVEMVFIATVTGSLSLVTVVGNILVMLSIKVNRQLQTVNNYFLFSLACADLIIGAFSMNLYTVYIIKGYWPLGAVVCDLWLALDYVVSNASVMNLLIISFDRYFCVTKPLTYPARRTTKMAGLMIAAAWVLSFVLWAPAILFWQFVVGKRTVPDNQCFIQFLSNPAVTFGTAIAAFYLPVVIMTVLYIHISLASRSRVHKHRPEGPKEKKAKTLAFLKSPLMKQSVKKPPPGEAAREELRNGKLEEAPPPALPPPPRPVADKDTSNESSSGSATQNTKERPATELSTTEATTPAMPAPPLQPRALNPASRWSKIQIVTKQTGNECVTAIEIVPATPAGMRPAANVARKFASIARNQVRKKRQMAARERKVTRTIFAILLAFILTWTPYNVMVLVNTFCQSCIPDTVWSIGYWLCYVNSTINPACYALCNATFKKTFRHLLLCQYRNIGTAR
# [8] = target: T4, Muscarinic acetylcholine receptor M5 (Homo sapiens, UniProt P08912); experiment: Displacement of [3H]NMS from human muscarinic acetylcholine receptor M5 expressed in CHOK9 cells after 3 hrs by liquid scintillation counting assay; format: cell-based
# T4 sequence (P08912 whole entry): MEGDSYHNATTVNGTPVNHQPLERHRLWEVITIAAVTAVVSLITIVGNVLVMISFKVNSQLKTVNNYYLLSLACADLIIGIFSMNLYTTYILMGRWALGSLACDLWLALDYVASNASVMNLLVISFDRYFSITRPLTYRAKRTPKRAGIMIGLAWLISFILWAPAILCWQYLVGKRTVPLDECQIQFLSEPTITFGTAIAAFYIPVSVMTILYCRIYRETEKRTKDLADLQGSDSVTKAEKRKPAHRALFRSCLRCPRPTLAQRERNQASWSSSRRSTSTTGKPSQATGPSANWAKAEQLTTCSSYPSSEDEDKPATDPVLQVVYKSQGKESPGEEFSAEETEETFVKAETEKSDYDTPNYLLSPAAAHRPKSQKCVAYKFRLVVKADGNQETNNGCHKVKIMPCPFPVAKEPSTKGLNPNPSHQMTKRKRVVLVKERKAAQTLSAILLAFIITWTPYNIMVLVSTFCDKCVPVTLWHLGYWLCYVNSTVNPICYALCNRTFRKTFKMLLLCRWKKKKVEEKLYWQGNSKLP
# [9] = target: T5, Muscarinic acetylcholine receptor M2 (Homo sapiens) (UniProt P08172); experiment: Binding affinity to human muscarinic acetylcholine receptor M2 expressed in live adherent CHOK9 cells after 2 hrs by liquid scintillation counting assay; format: cell-based; conditions: tested as the 3H-labelled form
# T5 sequence (whole entry): T1 sequence (P08172 whole entry)
# Summary of the method: (§1)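 Live adherent CHO-hM2 cells in L15 medium with 1% BSA, 23 ± 1 °C, 2 h incubation. Competition at 2 nM radioligand; additional 4, 8, 15 and 30 nM in W84 experiments. […] Saturation data fitted one-site; competition by four-parameter logistic fits; at least three experiments in triplicate.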
# [10] = target: T5, Muscarinic acetylcholine receptor M2 (Homo sapiens); experiment: Binding affinity to human muscarinic acetylcholine receptor M2 expressed in CHOK9 cell homogenate after 2 hrs by liquid scintillation counting assay; conditions: tested as the 3H-labelled form
# Summary of the method: (§2)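 CHO-hM2 cell homogenates (25–30 μg protein/well) in L15 medium with 1% BSA, 23 ± 1 °C, 2 h with tritiated dimeric radioligand. Competition used 0.5 nM radioligand; additional 0.4, 1, 2 and 4 nM in W84 experiments. […] Four-parameter logistic fits; at least three experiments in triplicate.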
# [11] = Chemical stability of the compound in PBS buffer at pH 7.4 after 48 hrs by HPLC analysis; format: physicochemical; conditions: pH 7.4, 48 h
# Summary of the method: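 Compound at 100 μM final (from 10 mM stock) in PBS pH 7.4 at 22 ± 1 °C; samples taken at 0, 24 and 48 h, mixed with acetonitrile/1% aq TFA 2:8, analysed by RP-HPLC at 220 nm.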
# [12] = target: T5, Muscarinic acetylcholine receptor M2 (Homo sapiens); experiment: Binding affinity to human muscarinic acetylcholine receptor M2 expressed in live adherent CHOK9 cells at Kd in presence of 500-fold excess atropine after 2 hrs by liquid scintillation counting assay relative to control; format: cell-based; conditions: tested as the 3H-labelled form; summary of the method: as §1
# [13] = target: T5, Muscarinic acetylcholine receptor M2 (Homo sapiens); experiment: Binding affinity to human muscarinic acetylcholine receptor M2 expressed in CHOK9 cell homogenates at Kd in presence of 500-fold excess atropine after 2 hrs by liquid scintillation counting assay relative to control; conditions: tested as the 3H-labelled form; summary of the method: as §2
# [14] = target: T5, Muscarinic acetylcholine receptor M2 (Homo sapiens); experiment: (§3) Competitive antagonist activity at human muscarinic acetylcholine receptor M2 expressed in HEK293 cells coexpressing HA tagged Galpha-protein qi5 assessed as inhibition of 0.1 uM carbachol-induced IP1 accumulation preincubated for 30 mins followed by carbachol addition measured after 1 hr by HTRF assay; format: functional, cell-based
# Summary of the method: (§4)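 HEK-293 transiently cotransfected with human M2R and Gαqi5-HA. Cells preincubated 30 min with antagonist, then carbachol added (final 0.1, 0.3, 1 or 10 μM), 1 h at 37 °C. IP1 detected by HTRF (620/670 nm emission, 330 nm excitation). At least four independent experiments, each in duplicate.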
# [15] = target: T1, Muscarinic acetylcholine receptor M2; experiment: as §3; format: functional, cell-based; summary of the method: as §4
# [16] = target: T5, Muscarinic acetylcholine receptor M2 (Homo sapiens); experiment: (§5) Competitive antagonist activity at human muscarinic acetylcholine receptor M2 expressed in HEK293 cells coexpressing HA tagged Galpha-protein qi5 assessed as inhibition of 1 uM carbachol-induced IP1 accumulation preincubated for 30 mins followed by carbachol addition measured after 1 hr by HTRF assay; format: functional, cell-based; summary of the method: as §4
# [17] = target: T1, Muscarinic acetylcholine receptor M2; experiment: as §5; format: functional, cell-based; summary of the method: as §4
# [18] = target: T5, Muscarinic acetylcholine receptor M2 (Homo sapiens); experiment: (§6) Competitive antagonist activity at human muscarinic acetylcholine receptor M2 expressed in HEK293 cells coexpressing HA tagged Galpha-protein qi5 assessed as inhibition of 10 uM carbachol-induced IP1 accumulation preincubated for 30 mins followed by carbachol addition measured after 1 hr by HTRF assay; format: functional, cell-based; summary of the method: as §4
# [19] = target: T1, Muscarinic acetylcholine receptor M2; experiment: as §6; format: functional, cell-based; summary of the method: as §4
# [20] = target: T5, Muscarinic acetylcholine receptor M2 (Homo sapiens); experiment: Agonist activity at human muscarinic acetylcholine receptor M2 expressed in HEK293 cells coexpressing HA tagged Galpha-protein qi5 assessed as induction of IP1 accumulation measured after 1 hr by HTRF assay; format: functional, cell-based
# Summary of the method: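 HEK-293 transiently cotransfected with human M2R and Gαqi5-HA, seeded 24 h before assay (10000 cells/well). Compounds in stimulation buffer (1 pM–100 μM final) 1 h at 37 °C; IP1 read by HTRF (620/670 nm, excitation 330 nm) after 60 min with detection reagents at rt. Duplicate, three experiments, carbachol as reference.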
# [21] = target: T5, Muscarinic acetylcholine receptor M2 (Homo sapiens); experiment: Antagonist activity at human muscarinic acetylcholine receptor M2 expressed in HEK293 cells coexpressing HA tagged Galpha-protein qi5 assessed as inhibition of 0.3 uM carbachol-induced IP1 accumulation preincubated for 30 mins followed by carbachol addition measured after 1 hr by HTRF assay; format: functional, cell-based; summary of the method: as §4
# [22] = target: T5, Muscarinic acetylcholine receptor M2 (Homo sapiens); experiment: Binding affinity to human muscarinic acetylcholine receptor M2 expressed in CHOK9 cells assessed as association rate constant incubated up to 140 mins by liquid scintillation counting assay; format: cell-based; conditions: tested as the 3H-labelled form
# [23] = target: T5, Muscarinic acetylcholine receptor M2 (Homo sapiens); experiment: Binding affinity to human muscarinic acetylcholine receptor M2 expressed in CHOK9 cells assessed as dissociation rate constant after 105 mins by liquid scintillation counting assay; format: cell-based; conditions: tested as the 3H-labelled form
# [24] = target: T5, Muscarinic acetylcholine receptor M2 (Homo sapiens); experiment: Binding affinity to human muscarinic acetylcholine receptor M2 expressed in CHOK9 cells assessed as dissociation half life after 105 mins by liquid scintillation counting assay; format: cell-based; conditions: tested as the 3H-labelled form
# [25] = target: T5, Muscarinic acetylcholine receptor M2 (Homo sapiens)
smiles,measurement,setting,value
O=C1CCCN1CC#CCN1CCCC1 [OXOTREMORINE],Ki,[1],148 nM
same,Ki,[2],10000 nM
same,Ki,[3],251 to 10000 nM
CCC(=O)NC1CN(CCCCC2CCN(CC(=O)N3c4ccccc4NC(=O)c4ccccc43)CC2)CCN(CCCCC2CCN(CC(=O)N3c4ccccc4NC(=O)c4ccccc43)CC2)C1.O=C(O)C(F)(F)F.O=C(O)C(F)(F)F.O=C(O)C(F)(F)F.O=C(O)C(F)(F)F,Ki,[4],7.08 nM
same,Ki,[5],0.708 nM
same,Ki,[6],200 nM
same,Ki,[7],3.63 nM
same,Ki,[8],77.6 nM
same,Bmax (disintegrations/minute),[9],3800
same,Bmax (disintegrations/minute),[10],4900
same,Stability,[11],Stable
same,Activity,[12],> 60%
same,Activity,[13],< 15%
CCC(=O)NCCNC(=O)CCc1cn(CCCCC2CCN(CC(=O)N3c4ccccc4NC(=O)c4ccccc43)CC2)cn1,Ki,[5],0.759 nM
same,inhibition,[14],Dose-dependent effect
same,IC50,[15],33.9 nM
same,inhibition,[16],Dose-dependent effect
same,IC50,[17],85.1 nM
same,inhibition,[18],Dose-dependent effect
same,IC50,[19],355 nM
same,Activity,[20],inactive
same,inhibition,[21],Dose-dependent effect
same,pKb,[21],7.53
same,Bmax (disintegrations/minute),[9],780
same,Ki,[1],1.1 nM
same,Ki,[2],10.2 nM
same,K,[22],217000 M⁻¹ s⁻¹
same,K,[23],0.0091 min⁻¹
same,T1/2,[24],1.18 h
same,Stability,[11],Stable
same,Activity,[12],< 5%
Cc1c(Cl)c(OCC(=O)N2CCN(C)CC2)nc2sc(C(=O)NC3CC3)c(N)c12,pKb,[25],5.77
